A selection: hits, their analogues and other compounds. The true share with any hit is near 3.7%.
KCNQ1 pot – potentiates or activates the human KCNQ1 potassium channel; 0.35% of 310,000 active; B-score at 10 µM; P51787; CHO-K1 KCNQ1, thallium flux FluxOR fluorescence; active compounds read high;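 active = fluorescence ratio B-score, a plate-corrected score, at least three library SD, with initial intensity B-score within 5 SD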
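System: CHO-K1 cells stably expressing KCNQ1 / Medium: assay buffer for compound exposure, DMSO matched across wells / Reagent: thallium- and potassium-containing depolarizing buffer / Compound: one concentration, matched DMSO / Incubation: 20 min compound pretreatment at room temperature / Measured by: kinetic FluxOR fluorescence, 10 s baseline plus 110 s post-stimulus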
hERG rescue – shields human hERG channel from block by proarrhythmic agents | Q12809 | CHO-hERG, FluxOR thallium flux, dofetilide IC70 present | activation (rescue from dofetilide block), less the hit threshold, % at 10 µM | 0.51% of 310,000 active;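 active = activation above the mean of controls blocked by dofetilide plus 5 SD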;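 note: thallium influx through hERG after potassium depolarization seen as dye fluorescence rise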
KCNQ1 block – blocks the human KCNQ1 potassium channel; P51787; CHO-K1 KCNQ1, FluxOR thallium flux fluorescence; active compounds read high; B-score at 10 µM; 1.3% of 310,000 active; AID 2642;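 active = compounds whose thallium flux B-score, printed positive for inhibition, exceeds three library SD while starting fluorescence stays within three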;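 note: channel opened by potassium depolarization with thallium stimulus after 20 min compound exposure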
KCNK9 inh – blocks the human KCNK9 two-pore domain potassium channel; B-score at 10 µM; AID 488922; 1.2% of 310,000 active; HEK293 KCNK9, FluxOR thallium flux fluorescence; active compounds read low;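 active = ratio B-score over 3 SD below the library mean, with starting fluorescence within 5 SD of its mean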;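 note: negative B-score means less thallium flux so channel inhibition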
KCNK3 block – human KCNK3 channel inhibition, primary screen; CHO-KCNK3 thallium flux, FluxOR fluorescence; active compounds read low; B-score at 10 µM; 0.84% of 340,000 active; AID 602410;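 active = B-score under library mean minus 4 SD, starting fluorescence ratio at most library mean plus 5 SD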;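 note: more negative B-score means stronger inhibition of thallium flux through KCNK3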
Kir21 inh – blocks the mouse Kir2.1 inward-rectifier potassium channel; HEK293-Kir2.1, FluxOR thallium flux fluorescence; active compounds read low; B-score at 10 µM; 0.85% of 310,000 active;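 active = fluorescence ratio B-score at or below minus 3 SD of library scores, with starting-brightness B-score within 2 SD, cut at about -4.2 in these data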;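 note: channel flux triggered by added potassium and thallium sulfate stimulus; B-score of peak minus minimum fluorescence over baseline after thallium stimulus; more negative B-score means stronger Kir2.1 block with less thallium influx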
KCNK9 inh conf – human KCNK9 inhibitor confirmation; inhibition, % at 10 µM; 43% of 4,900 active; shares compounds with KCNK9 inh; HEK293 KCNK9 cells, FluxOR thallium flux fluorescence;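 active = thallium signal inhibited by more than 5 SD of the compound-free buffer control wells, on both duplicate plates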;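 note: 0% = assay buffer control wells without compound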
Kir21 sel – tests whether KCNK9 modulators also affect mouse Kir2.1 | inhibition, % at 10 µM | 4% of 4,900 active | shares compounds with KCNK9 inh | Kir2.1 cells, FluxOR thallium flux fluorescence;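 active = thallium signal drop more than 5 SD beyond the mean of the no-compound control wells, seen in both duplicate plates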;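 note: signal is fluorescence rise after thallium addition divided by baseline fluorescence; plate controls were assay buffer only for no effect and full block by chlorpromazine control for full effect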
HEK293 Tl ctr – non-induced cell nonspecific activity of KCNK9 modulators. non-induced KCNK9-HEK293, FluxOR thallium flux. shares compounds with KCNK9 inh. inhibition, % at 10 µM. 40% of 4,900 active. AID 492997;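 active = thallium signal drop beyond 5 SD of the untreated control mean, on both duplicate plates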;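 note: plate controls were buffer only IC0 wells for no effect and SID17386958 at its maximal inhibitory level for full effect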
An asterisk follows results filed as active; i = inactive; . = no result given.

SMILES	KCNQ1 pot	hERG rescue	KCNQ1 block	KCNK9 inh	KCNK3 block	Kir21 inh	KCNK9 inh conf	Kir21 sel	HEK293 Tl ctr
CCN(CC)S(=O)(=O)c1cnccc1N1CCN(c2cccc(Cl)c2)CC1	i	-1	i	-9.8*	i	2.5	36%*	i	27%*
C/C(CCC(C)C)=N\NS(=O)(=O)c1ccc(C)c([N+](=O)[O-])c1	i	-10	i	-8.9*	i	-0.57	64%*	i	41%*
Cc1[nH]c2ccc(F)cc2c1CCN(Cc1cccnc1)C(=S)Nc1cccc(F)c1	i	-6	i	-9.1*	i	-1.4	42%*	i	44%*
CCc1ccc(CN2CCCC(CNC(=O)c3cccc(OC)c3OC)C2)cc1 (stereo not drawn)	i	-2	i	i	i	-0.45	.	.	.
CN(c1ccc(OCc2ccc([N+](=O)[O-])cc2)cc1)S(=O)(=O)c1ccccc1	i	-11	i	-8.5*	i	-1.2	i	i	29%*
CN(Cc1ccccc1)C(=O)c1ccc(NC(=O)Cc2ccc(NC(=O)C3CCCN(C(=O)c4ccccc4)C3)cc2)cc1 (stereo not drawn)	.	.	.	.	i	.	.	.	.
Cc1ccc(-c2noc(CSc3nnc(Cc4ccccc4)n3-c3cccc(C)c3)n2)cc1	i	-14	i	-9.9*	i	-0.48	i	i	30%*
Cc1cc(NC(=O)C2CCN(C(=O)c3ccco3)CC2)ccc1Br	i	-11	i	i	i	-0.04	.	.	.
CCOc1ccc(CN(CC)C(=O)Cc2c[nH]c3ccccc23)cc1OC	i	-10	i	i	i	-3.4	.	.	.
CCOc1cc(S(=O)(=O)Nc2ccc(CC)cc2)ccc1Cl	i	-14	i	i	i	-1.1	i	i	i
COc1cc2c(cc1OC)-c1nnc(-c3ccco3)n1C1(CCCC1)C2	i	-8	i	-13*	i	1.2	46%*	i	28%*
COc1ccc2c(c1)CCc1sc(NC(=O)c3ccco3)nc1-2	i	-14	i	-8.4*	i	0.37	26%*	i	i
CC1(C)C2CC[C@]3(C)C(CC=C4[C@@H]5C[C@@](C)(CO)[C@@H](O)C[C@]5(C(=O)O)CC[C@]43C)[C@@]2(C)CC[C@@H]1O (stereo partly drawn)	i	-13	i	i	.	0.01	.	.	.
COc1cccc(/C(C#N)=C/c2c(-c3ccc(Cl)cc3)nc3c(C)cccn23)c1	i	-6	8*	-8.9*	i	1.1	58%*	i	38%*
COc1ccc(C(C(=O)NC2CCCC2)N(CCCO)C(=O)c2snc(C(N)=O)c2N)cc1 (stereo not drawn)	i	-7	i	i	i	1.7	.	.	.
CCOC(=O)CN(C(=O)COc1nc(-c2ccccc2)cc(C)c1C#N)c1ccccc1	i	-10	i	i	i	-0.18	.	.	.
COc1ccccc1CNc1cc(CSc2ccc(Cl)cc2)nc(C)n1	i	-6	i	i	i	-2.2	i	46%*	i
Cc1ccc(O)c(C(=O)c2cc(C(=O)NCCc3ccccc3)c(=O)n(CCc3ccccc3)c2)c1	i	-23	6*	i	i	-0.15	i	i	i
COc1ccc(CC(=O)NC2CCCCCC2)c(OC)c1	i	-12	i	i	i	-1	.	.	.
Cc1ccc(C(=O)OCC(=O)N2CC(C)CC(C)C2)cc1S(=O)(=O)N1CCOCC1 (stereo not drawn)	i	-9	i	i	i	0.17	.	.	.
Cc1nc(SC(C)C(=O)NCC2CCCO2)c2cc(-c3ccccc3)sc2n1 (stereo not drawn)	i	-19	i	i	i	-1	.	.	.
COc1cccc(-c2ccc(C#N)c(OC(=O)c3c(Cl)cccc3Cl)n2)c1	i	-6	i	-10*	i	-1.2	38%*	i	28%*
CC(C)C1Cc2c(sc(NC(=S)NC(=O)c3ccccc3)c2C#N)CO1 (stereo not drawn)	i	-11	i	i	i	0.27	.	.	.
O=C(Nc1ccccc1C(F)(F)F)C1CCN(C(=O)c2cccs2)CC1	i	-9	i	i	i	0.26	.	.	.
Clc1ccc(SCCOCCN2CCc3ccccc3C2)cc1	i	-9	i	i	i	-8.5*	i	i	i
SMILES	KCNQ1 pot	hERG rescue	KCNQ1 block	KCNK9 inh	KCNK3 block	Kir21 inh	KCNK9 inh conf	Kir21 sel	HEK293 Tl ctr
O=C(O)c1ccc2c(c1)S(=O)(=O)c1cc(Cl)ccc1C2=O	.	.	.	.	i	.	.	.	.
O=C(O)c1ccc(N/N=C/c2ccc(-c3ccc(Cl)cc3Cl)o2)cc1	i	-10	i	i	i	1.3	i	i	i
COc1cccc(Nc2nc(-c3cccc(N4C(=O)c5ccccc5C4=O)c3)cs2)c1	i	-7	i	i	i	-1.3	i	i	i
CCOC(=O)CN(C(=O)COc1nc(-c2ccccc2)cc(C)c1C#N)c1ccccc1C	i	-11	i	i	i	0.94	i	i	i
CCN(C(=O)C1CCCN(c2nc(-c3ccc(OC)cc3)no2)C1)c1ccccc1F (stereo not drawn)	i	-11	i	i	i	0	i	i	i
COc1ccc(C2Nc3ccccc3C(=O)N2Cc2ccco2)cc1COc1ccccc1F (stereo not drawn)	i	-7	i	-9*	i	-1.2	46%*	i	34%*
CCn1c(=O)c2sccc2n(Cc2cccc(C)c2)c1=O	i	-12	i	i	i	-1.5	.	.	.
Cc1cc2nnc(SC3CCCCN(C(=O)c4ccc(F)cc4)C3=O)n2c2ccccc12 (stereo not drawn)	i	-5	i	i	i	0.02	i	i	i
Cc1c(/C=C2\NC(=O)NC2=O)c2ccccc2n1C	i	-2	i	i	i	-0.12	.	.	.
O=S(=O)(c1ccccc1)N(CC(O)Cn1c2ccccc2c2ccccc21)c1ccccc1 (stereo not drawn)	i	-13	i	-11*	i	-0.48	40%*	i	25%*
COc1cc(/C=N/NS(=O)(=O)c2ccc(C)c([N+](=O)[O-])c2)ccc1O	i	-8	i	i	i	-0.99	.	.	.
COC(=O)c1sc(-c2ccc(Cl)cc2)cc1NC(=O)CSCC(=O)O	i	-13	i	i	i	0.01	i	i	i
Cc1cccc(NC(=O)CN2C(=O)COc3ccc(Cl)cc32)c1	i	-8	i	i	i	-0.06	.	.	.
N#Cc1c(N)n(C2OC(CO)C(O)C2O)c2ncnc(N)c12 (stereo not drawn)	.	.	.	.	i	.	.	.	.

Screening data (PubChem BioAssay)
